Source: ChEMBL document CHEMBL4261529, “Rational design and optimization of selenophenes with basic side chains as novel potent selective estrogen receptor modulators (SERMs) for breast cancer therapy” (Medchemcomm, 2017)
Active and inactive are the calls of the source. The calls are words filed in the database; no cut-off is given here.

Key:
[1] = biological target: T1, Estrogen receptor (Homo sapiens) (UniProt P03372); assay: Binding affinity to human ERalpha LBD expressed in Escherichia coli BL21(DE3) after 2 hrs by fluorescence tracer coumestrol based competitive fluorometric binding assay relative to 17beta-estradiol
T1 sequence (whole entry): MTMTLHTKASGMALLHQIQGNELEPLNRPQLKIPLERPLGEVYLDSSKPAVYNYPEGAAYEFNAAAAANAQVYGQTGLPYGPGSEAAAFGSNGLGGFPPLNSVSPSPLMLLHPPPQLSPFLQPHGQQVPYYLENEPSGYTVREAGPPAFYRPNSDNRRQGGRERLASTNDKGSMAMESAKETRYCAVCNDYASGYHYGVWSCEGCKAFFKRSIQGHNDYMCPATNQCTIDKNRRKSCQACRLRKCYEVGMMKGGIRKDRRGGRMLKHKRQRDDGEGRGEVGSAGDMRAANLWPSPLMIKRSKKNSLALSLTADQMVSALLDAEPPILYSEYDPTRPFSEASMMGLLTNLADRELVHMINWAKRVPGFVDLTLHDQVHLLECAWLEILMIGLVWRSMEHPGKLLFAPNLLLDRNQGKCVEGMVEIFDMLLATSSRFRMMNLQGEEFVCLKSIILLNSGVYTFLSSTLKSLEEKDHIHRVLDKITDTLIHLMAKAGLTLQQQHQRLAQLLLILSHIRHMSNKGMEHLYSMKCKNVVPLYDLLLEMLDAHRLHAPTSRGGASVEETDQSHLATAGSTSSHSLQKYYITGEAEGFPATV

Estrogen receptor beta [2] = biological target: T2, Estrogen receptor beta (Homo sapiens, UniProt Q92731); assay: Binding affinity to human ERbeta LBD expressed in Escherichia coli BL21(DE3) after 2 hrs by fluorescence tracer coumestrol based competitive fluorometric binding assay relative to 17beta-estradiol
Homo sapiens = species on record: Homo sapiens; assay: Ratio of relative binding affinity for human ERalpha LBD to relative binding affinity to human ERbeta LBD
Estrogen receptor [3] = biological target: T3, Estrogen receptor (Homo sapiens, UniProt P03372); assay: Antagonist activity at ERalpha (unknown origin) expressed in HEK293T cells assessed as inhibition of 17beta-estradiol stimulated transcriptional activity after 24 hrs by dual luciferase reporter gene assay; type: cell-based
T3 sequence (P03372 whole entry): T1 sequence (whole entry)

Estrogen receptor beta [4] = biological target: T2, Estrogen receptor beta; assay: Antagonist activity at ERbeta (unknown origin) expressed in HEK293T cells assessed as inhibition of 17beta-estradiol stimulated transcriptional activity after 24 hrs by dual luciferase reporter gene assay relative to 17beta-estradiol; type: cell-based
Outline: (§1)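 ERβ expression vector (100 ng) plus 300 ng 3×ERE-luciferase reporter, calcium phosphate transfection into HEK293T cells plated in phenol red-free DMEM with 10% FBS. Next day, treated in triplicate with increasing doses (up to 10–5 M). For antagonist mode, 10 nM estradiol was co-added. Luciferase read 24 h later.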

Estrogen receptor beta [5] = biological target: T2, Estrogen receptor beta; assay: Antagonist activity at ERbeta (unknown origin) expressed in HEK293T cells assessed as inhibition of 17beta-estradiol stimulated transcriptional activity after 24 hrs by dual luciferase reporter gene assay; type: cell-based
Outline: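 HEK293T cells kept in DMEM with 10% FBS, plated in phenol red-free DMEM/10% FBS. Calcium phosphate co-transfection with 300 ng 3×ERE-luciferase reporter and 100 ng ERβ expression vector. Next day, cells stimulated with 10 nM estradiol plus increasing compound doses (up to 10–5 M), in triplicate. Luciferase read after 24 h.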

MCF7 [6] = assay: Antiproliferative activity against human MCF7 cells after 72 hrs by MTT assay; type: functional, cell-based; settings: MCF7, 72 h
Outline: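 MCF-7 (ATCC), kept in DMEM with 10% FBS, were treated in triplicate for 72 h. IC50 is the average of at least three independent experiments ± SD.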

Estrogen receptor [7] = biological target: T3, Estrogen receptor; assay: Agonist activity at ERalpha (unknown origin) expressed in HEK293T cells assessed as transcriptional activity after 24 hrs by dual luciferase reporter gene assay; type: cell-based
Estrogen receptor beta [8] = biological target: T2, Estrogen receptor beta; assay: Agonist activity at ERbeta (unknown origin) expressed in HEK293T cells assessed as transcriptional activity after 24 hrs by dual luciferase reporter gene assay relative to 17beta-estradiol; type: cell-based; outline: as §1
MCF7 [9] = assay: Antiproliferative activity against human MCF7 cells at 50 uM after 5 days in presence of 10 nM 17beta-estradiol by MTT assay; type: functional, cell-based
Outline: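 MCF-7 cells were given 50 μM compound with or without 10 nM E2 and cultured 5 days. Viability was expressed relative to untreated cells set at 100%. Mean of three separate experiments ± range.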

Estrogen receptor beta [10] = biological target: T2, Estrogen receptor beta; assay: Agonist activity at ERbeta (unknown origin) expressed in HEK293T cells assessed as transcriptional activity after 24 hrs by dual luciferase reporter gene assay; type: cell-based; outline: as §1

T2 sequence (Q92731 whole entry, the tested form may be a part): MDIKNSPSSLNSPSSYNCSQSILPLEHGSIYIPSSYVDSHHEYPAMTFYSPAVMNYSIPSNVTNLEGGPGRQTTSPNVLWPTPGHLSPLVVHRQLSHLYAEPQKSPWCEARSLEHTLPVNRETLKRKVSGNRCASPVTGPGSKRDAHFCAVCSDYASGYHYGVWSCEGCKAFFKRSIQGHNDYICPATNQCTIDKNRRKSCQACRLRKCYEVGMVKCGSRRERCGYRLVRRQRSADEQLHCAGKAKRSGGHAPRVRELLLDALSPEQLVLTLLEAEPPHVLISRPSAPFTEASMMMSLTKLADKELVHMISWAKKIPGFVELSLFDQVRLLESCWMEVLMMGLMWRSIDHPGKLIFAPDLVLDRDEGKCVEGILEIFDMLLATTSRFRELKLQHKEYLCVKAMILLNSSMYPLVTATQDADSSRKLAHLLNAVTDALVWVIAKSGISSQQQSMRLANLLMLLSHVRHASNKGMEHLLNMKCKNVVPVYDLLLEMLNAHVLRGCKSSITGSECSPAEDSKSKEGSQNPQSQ

SMILES | RBA [1] [%] | RBA (Estrogen receptor beta [2]) [%] | Ratio (Homo sapiens) | IC50 (Estrogen receptor [3]) [nM] | Efficacy (Estrogen receptor beta [4]) [%] | IC50 (Estrogen receptor beta [5]) [nM] | IC50 (MCF7 [6]) [nM] | EC50 (Estrogen receptor [7]) [nM] | Efficacy (Estrogen receptor beta [8]) [%] | Activity (MCF7 [9]) | EC50 (Estrogen receptor beta [10]) [nM]
Oc1ccc(-c2ccc(-c3ccc(O)cc3F)[se]2)c(F)c1 | 5.9 | 24.3 |  |  |  |  |  |  |  |  | 
Oc1ccc(-c2c[se]cc2-c2ccc(O)c(F)c2)cc1F | 0.58 | 1.56 |  |  |  |  |  |  |  |  | 
Oc1ccc(-c2ccc(-c3ccc(OCCN4CCCC4)cc3Cl)[se]2)c(Cl)c1 | 4.59 | 23.6 | 0.19 | 415 | 49.4 | 299 | 7810 |  |  |  | 
Cc1cc(O)ccc1-c1ccc(-c2ccc(OCCN3CCCCC3)cc2C)[se]1 | < 0.1 | 0.62 | < 0.1 | 41 | 78.3 | 1240 | 25300 | 2370 |  |  | 
Cc1cc(O)ccc1-c1c[se]cc1-c1ccc(OCCN2CCCC2)cc1C | 1.65 | 0.46 | 3.6 | 179 | 66.7 | 43 | 16600 |  |  |  | 
Oc1ccc(-c2ccc(-c3ccc(O)cc3)[se]2)cc1 | 0.61 | 2.87 |  |  |  |  |  |  |  |  | 
Cc1cc(-c2c[se]cc2-c2ccc(OCCN3CCCC3)c(C)c2)ccc1O | 2.03 | 5.92 | 0.34 | 836 | 34.1 | 5 | 12800 | 116 | 20.8 |  | 
Oc1ccc(-c2c[se]cc2-c2ccc(OCCN3CCCCC3)c(F)c2)cc1F | 4.82 | 15.3 | 0.32 | 69 | 45 | 540 | 15600 |  |  |  | 
Cc1cc(-c2c[se]cc2-c2ccc(OCCN3CCCCC3)c(C)c2)ccc1O | < 0.1 | < 0.1 |  |  | 30.3 | 415 | > 100000 | 721 |  |  | 
Oc1ccc(-c2c[se]cc2-c2ccc(OCCN3CCCC3)cc2)cc1 | 2.06 | 5.92 | 0.35 |  | 46.7 | 102 | > 100000 | 1000 |  |  | 
Oc1ccc(-c2c[se]cc2-c2ccc(OCCN3CCCC3)cc2Cl)c(Cl)c1 | < 0.1 | 23.3 | < 0.1 | 769 | 68.1 | 1160 | 10900 |  |  |  | 
Cc1cc(O)ccc1-c1cc(-c2ccc(OCCN3CCCC3)cc2)c(-c2ccc(O)cc2C)[se]1 | 13.8 | 3.4 | 4.06 | 13 | 170 | 16 | 7050 |  |  |  | 
Oc1ccc(-c2ccc(-c3ccc(OCCN4CCCC4)cc3)[se]2)cc1 | 12.4 | 1.02 | 12.2 | 1210 | 83.9 | 1270 | 5770 | 219 |  | inactive | 
Oc1ccc(-c2cc(-c3ccc(OCCN4CCCC4)cc3)c(-c3ccc(O)cc3)[se]2)cc1 | 3.14 | 16.7 | 0.18 | 974 | 49.2 | 475 | 4950 |  |  | inactive | 
Oc1ccc(-c2ccc(-c3ccc(OCCN4CCCC4)cc3F)[se]2)c(F)c1 | 0.76 | < 0.1 | > 10 |  | 92.1 | 1120 | > 100000 | 136 |  |  | 
Oc1ccc(-c2ccc(-c3ccc(O)cc3Cl)[se]2)c(Cl)c1 | 6.11 | 12.7 | 0.48 |  |  |  |  |  |  |  | 
Cc1cc(O)ccc1-c1ccc(-c2ccc(O)cc2C)[se]1 | 5.6 | 11.1 |  |  |  |  |  |  |  |  | 
Oc1ccc(-c2c[se]cc2-c2ccc(OCCN3CCCCC3)cc2Cl)c(Cl)c1 | 5.38 | 18.4 | 0.29 | 413 | 37.7 | 331 | 14100 |  |  |  | 
Oc1ccc(-c2c[se]cc2-c2ccc(OCCN3CCCCC3)cc2)cc1 | 7.58 | 2.35 | 3.3 | 1590 | 22.8 | 451 | 8130 |  | 53.5 | inactive | 1150
Oc1ccc(-c2cc(-c3ccc(OCCN4CCCCC4)cc3)c(-c3ccc(O)cc3)[se]2)cc1 | 4.59 | < 0.1 | > 10 | 779 | 33.8 | 5390 | 7040 | 1830 |  |  | 
Oc1ccc(-c2c[se]cc2-c2ccc(O)cc2)cc1 | 0.32 | 2.01 |  |  |  |  |  |  |  |  | 
Cc1cc(O)ccc1-c1c[se]cc1-c1ccc(O)cc1C | 0.27 | 6.7 |  |  |  |  |  |  |  |  | 
Oc1ccc(-c2ccc(-c3ccc(OCCN4CCCCC4)cc3Cl)[se]2)c(Cl)c1 | < 0.1 | < 0.1 |  |  | 24.9 | 2960 | > 100000 | 911 |  |  | 
Cc1cc(O)ccc1-c1ccc(-c2ccc(OCCN3CCCC3)cc2C)[se]1 | 1.96 | 0.58 | 3.37 | 874 | 4.6 | 146 | 53800 |  | 72.3 |  | 240
Cc1cc(O)ccc1-c1c[se]cc1-c1ccc(OCCN2CCCCC2)cc1C | 0.56 | 10.2 | 0.05 | 237 | 43.4 | 1340 | 15800 | 158 |  |  | 
Oc1ccc(-c2ccc(-c3ccc(OCCN4CCCCC4)cc3F)[se]2)c(F)c1 | 6.89 | 0.63 | 10.9 |  | 75.4 | 1940 | > 100000 | 204 |  |  | 
Cc1cc(-c2c[se]cc2-c2ccc(O)c(C)c2)ccc1O | 0.71 | 0.62 |  |  |  |  |  |  |  |  | 
